GSH bead fluor: GSH bead compound fluorescence profile. 0.25% of 190,000 active. fluorescence (KMESF) at 10 µM. GSH beads flow cytometry, compound fluorescence 488/530 nm; stronger effect = higher value; in the data active = fluorescence above about 89;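 also: glutathione beads carrying GST-tagged Bcl family fusion proteins plus one bare bead set; values are compound well signal with DMSO vehicle wells as background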
Avidin bead fluor: avidin bead compound fluorescence profile. Avidin beads, compound fluorescence 488/530 nm, flow cytometry; stronger effect = higher value. fluorescence (KMESF) at 10 µM. 0.38% of 220,000 active; in the data active = fluorescence above about 47
PKD1 kinase inh: PKD1 (human) kinase inhibition; PKD1 kinase fluorescence polarization assay; AID 797; Q15139; inhibition, % (test concentration not listed); 0.056% of 200,000 active
Target sequence (Q15139 whole entry, looked up): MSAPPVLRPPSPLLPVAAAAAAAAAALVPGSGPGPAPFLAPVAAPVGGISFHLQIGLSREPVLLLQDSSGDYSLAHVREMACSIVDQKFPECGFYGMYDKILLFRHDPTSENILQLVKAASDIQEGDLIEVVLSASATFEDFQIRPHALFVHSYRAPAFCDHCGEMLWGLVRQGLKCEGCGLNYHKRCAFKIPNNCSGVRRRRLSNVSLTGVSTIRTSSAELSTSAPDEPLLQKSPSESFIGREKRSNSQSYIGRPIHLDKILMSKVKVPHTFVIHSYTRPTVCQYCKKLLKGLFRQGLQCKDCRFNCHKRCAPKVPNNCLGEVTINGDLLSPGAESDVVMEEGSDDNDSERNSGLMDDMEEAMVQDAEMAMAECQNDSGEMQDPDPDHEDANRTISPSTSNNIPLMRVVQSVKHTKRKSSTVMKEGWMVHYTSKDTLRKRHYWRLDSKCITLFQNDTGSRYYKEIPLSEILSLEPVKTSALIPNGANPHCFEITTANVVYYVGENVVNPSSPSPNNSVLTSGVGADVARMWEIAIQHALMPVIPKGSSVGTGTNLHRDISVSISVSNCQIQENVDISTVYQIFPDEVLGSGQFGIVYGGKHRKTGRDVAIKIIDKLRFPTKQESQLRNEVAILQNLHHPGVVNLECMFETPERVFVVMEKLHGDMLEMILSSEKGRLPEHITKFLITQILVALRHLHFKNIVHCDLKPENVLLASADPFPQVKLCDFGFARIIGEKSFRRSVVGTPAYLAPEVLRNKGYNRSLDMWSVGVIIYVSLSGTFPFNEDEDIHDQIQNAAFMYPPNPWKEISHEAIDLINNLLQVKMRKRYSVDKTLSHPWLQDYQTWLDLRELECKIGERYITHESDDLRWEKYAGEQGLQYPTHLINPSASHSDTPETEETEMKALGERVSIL
L major viab: reduces viability of Leishmania major promastigotes. resazurin fluorescence viability. inhibition, % at 10 µM. 9% of 200,000 active. AID 1063;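 also: promastigotes grown with compound for 44 hours at 28 °C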
ABCB1 inh: human ABCB1 inhibition, ABCG2 as counter-screen; inhibition, % at 6.6 µM; CCRF-Adr cells, JC-1 efflux, flow cytometry; 0.067% of 190,000 active; P08183; in the data active = inhibition above about 40%;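 also: 0% = vehicle and 100% = reference inhibitor; higher value means more JC-1 retained so stronger ABCB1 efflux block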
ABCG2 inh: blocks JC-1 efflux by human ABCG2 transporter | inhibition, % at 6.6 µM | IgMXP3 cells, flow cytometry | Q9UNQ0 | AID 1325 | 0.1% of 190,000 active;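 active = inhibition above 80%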;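 also: 0% = DMSO and 100% = nicardipine control wells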
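Times: 10 min at 25 °C | Test system: Two drug-resistant human cell lines, ABCG2 and ABCB1 | Quantity: 3 million cells/mL final, two lines in 1:1 ratio | Signal: Flow cytometry, 530 nm JC-1 signal | Dosing: Compound at 6.6 µM | Controls: Nicardipine and DMSO wells | Reagent: JC-1 as fluorescent efflux pump substrate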
Numbers without * were called inactive; . = not tested or not shown. Shown is part of a subset that was picked to be rich in hits. Rule as the data show it, unless noted: active = inhibition above about 50%; inactive = the rest.

SMILES | GSH bead fluor | Avidin bead fluor | PKD1 kinase inh | L major viab | ABCB1 inh | ABCG2 inh
CCOC(=O)c1c(NC(=O)C2=C(C)NC(=S)NC2c2ccc(C)cc2)sc(C)c1C (stereo not given) | 10 | 8 | -1 | 81* | 0 | -2
CCCCN(CC)CCCNC(=S)Nc1ccc2nc(N3CCN(C)CC3)cc(C)c2c1 | 19 | 10 | -2 | 56* | 0 | 0
Clc1ccccc1OCCN1CCCCC1 | 20 | 8 | -4 | 88* | 1 | 4
C=CC[n+]1ccc(/C=C2\C=Cc3cc(C)ccc3N2CC)c2ccccc21 | 19 | 4 | -4 | 100* | 0 | -5
COc1ccc2o/c(=N\O)c(C(=O)Nc3ccc(C)cc3)cc2c1 | 14 | 8 | -2 | 50* | -1 | -5
CC1=CC(C)(C)Nc2ccc(OC(=O)CN3C(=O)c4cccc5cccc(c45)C3=O)cc21 | 29 | 11 | -1 | 95* | 0 | -1
CC(C)C(=O)Nc1ncc2c(n1)CC(c1cccs1)CC2=O (stereo not given) | 14 | 6 | 1 | -8 | 0 | 8
S=C(NCC1CCCCC1)Nc1ccc(Oc2ccccc2)cc1 | 6 | 13 | -17 | 90* | 0 | 3
CC(C)(C)C(=O)Nc1nnc(CSCc2ccccc2F)s1 | 43 | 4 | 2 | 100* | 0 | 2
Cc1nc2cc(-c3ccccc3)nn2c(C)c1CCC(=O)N1CCN(c2ccccc2)CC1 | 22 | 3 | 4 | 87* | 0 | 0
c1ccc(-c2nnc(OCCN3CCOCC3)c3ccccc23)cc1 | 31 | 0 | -14 | 83* | 0 | 1
CCN(c1ccccc1)S(=O)(=O)c1ccc(Cl)c(C(=O)NCC2CCCO2)c1 (stereo not given) | 16 | 7 | 1 | 10 | 1 | 4
S=C(Nc1cccc(Cl)c1)N(CCCN1CCCC1)Cc1cccn1Cc1ccc(Cl)cc1 | 12 | 17 | 2 | 100* | 3 | 2
CC(C)COC(=O)CNc1n[nH]c(=S)[nH]c1=O | 27 | 9 | 0 | -3 | 0 | -1
O=c1c(CN2CCN(c3ccccn3)CC2)coc2ccccc12 | 11 | 13 | -9 | 63* | 0 | 5
O=C(Cn1cnc2c(nnn2Cc2ccc(F)cc2)c1=O)NCC1CCCO1 (stereo not given) | 15 | 7 | 2 | -6 | -1 | -1
COc1cccc(NC(=S)NCc2cccs2)c1 | 7 | 2 | -3 | 7 | 0 | 1
COc1ccc(C(=O)/C=C/c2ccc(C)cc2)c(OC(=O)c2ccc([N+](=O)[O-])cc2)c1 | 22 | 24 | -6 | 9 | 0 | 11
Cc1ccc(C)c(N2CCN(C(=O)CCCn3c(=S)[nH]c4cc5c(cc4c3=O)OCO5)CC2)c1 | 10 | 13 | -2 | 17 | 2 | 14
Cc1nnc(-c2ccc(Cl)cc2)[nH]c1=O | 13 | 7 | 9 | -2 | 4 | 3
CCc1ccc(-c2nc(CN3CCCC(C(=O)NCCc4ccc(OC)c(OC)c4)C3)c(C)o2)cc1 (stereo not given) | 18 | 8 | 0 | 83* | -1 | -4
N#C/C(=C/c1ccc(Oc2ccc([N+](=O)[O-])cn2)cc1)C(=O)N1CCOCC1 | 6 | 16 | -2 | 66* | 1 | 9
COc1ccccc1N1CCN(C(CNC(=O)c2ccco2)c2cccnc2)CC1 (stereo not given) | 15 | 6 | -11 | 81* | 0 | 0
Cc1cc(C)c(OCCCCNCc2ccccc2)c(Cl)c1 | 14 | 6 | 1 | 97* | 1 | 0
Cc1ccc(S(=O)(=O)N(C)c2c(C)ccc(S(=O)(=O)NC(C)(C)C)c2C)cc1 | 10 | 9 | -5 | 99* | 1 | 11
Cc1csc2ncnc(N3CCN(C(=S)Nc4ccc(F)cc4F)CC3)c12 | . | 7 | . | . | . | .
N=c1c(C(=O)NCc2ccco2)cc2c(=O)n3ccccc3nc2n1CC1CCCO1 (stereo not given) | . | . | -2 | 12 | . | .
CC1=NN(C(C#N)c2ccccc2O)C(C)(C)C1 (stereo not given) | 24 | 11 | -5 | -7 | 0 | 1
